Test results taken from ChEMBL document CHEMBL2375253, “Discovery of novel 2,6-disubstituted pyridazinone derivatives as acetylcholinesterase inhibitors” (Eur J Med Chem, 2013).

Columns and labels:
[1] = target: T1, Acetylcholinesterase (Rattus norvegicus, UniProt P37136); test: Inhibition of AChE in rat cerebral cortex homogenates using acetylthiocholine iodide as substrate after 8 mins by Ellman's spectrophotometric method; type: tissue-based
T1 sequence (P37136 whole entry): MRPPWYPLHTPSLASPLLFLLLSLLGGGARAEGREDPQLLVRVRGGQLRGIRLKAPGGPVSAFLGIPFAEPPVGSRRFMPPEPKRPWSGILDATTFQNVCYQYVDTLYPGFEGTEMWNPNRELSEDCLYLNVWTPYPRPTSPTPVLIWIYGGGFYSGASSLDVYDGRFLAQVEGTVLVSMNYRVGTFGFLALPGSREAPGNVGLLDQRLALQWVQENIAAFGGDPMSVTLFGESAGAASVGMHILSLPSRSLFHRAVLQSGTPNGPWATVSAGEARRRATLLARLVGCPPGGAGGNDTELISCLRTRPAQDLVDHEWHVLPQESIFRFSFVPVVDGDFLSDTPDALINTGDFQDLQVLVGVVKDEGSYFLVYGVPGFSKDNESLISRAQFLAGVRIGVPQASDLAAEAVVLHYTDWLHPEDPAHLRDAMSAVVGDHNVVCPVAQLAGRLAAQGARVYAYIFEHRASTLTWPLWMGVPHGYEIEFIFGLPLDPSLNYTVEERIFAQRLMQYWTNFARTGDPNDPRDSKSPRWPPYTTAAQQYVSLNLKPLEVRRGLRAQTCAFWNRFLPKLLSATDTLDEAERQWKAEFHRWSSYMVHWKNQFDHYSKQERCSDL
Outline: (§1)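 Ellman colorimetric assay. Compounds were dissolved in DMSO to 10 mM and diluted in double-distilled water. Each mixture held compound, phosphate buffer ([…]) and enzyme with substrate. For AChE, rat cerebral cortex homogenate was used with acetylthiocholine iodide (2 mM solution). For BuChE, rat serum was used with S-butyrylthiocholine iodide (2 mM solution). Incubated 8 min, stopped with 3% SDS, then 0.2% DTNB added. Absorbance read at 440 nm, duplicates.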

[2] = species on record: Rattus norvegicus; test: Selectivity ratio of IC50 for rat serum BuChE to IC50 for AChE in rat cerebral cortex homogenates; type: tissue-based
[3] = target: Butyrylcholinesterase (Rattus norvegicus, UniProt Q9JKC1); test: Inhibition of rat serum BuChE using S-butyrylthiocholine iodide as substrate after 8 mins by Ellman's spectrophotometric method; outline: as §1
Chain of Butyrylcholinesterase (Q9JKC1 whole entry): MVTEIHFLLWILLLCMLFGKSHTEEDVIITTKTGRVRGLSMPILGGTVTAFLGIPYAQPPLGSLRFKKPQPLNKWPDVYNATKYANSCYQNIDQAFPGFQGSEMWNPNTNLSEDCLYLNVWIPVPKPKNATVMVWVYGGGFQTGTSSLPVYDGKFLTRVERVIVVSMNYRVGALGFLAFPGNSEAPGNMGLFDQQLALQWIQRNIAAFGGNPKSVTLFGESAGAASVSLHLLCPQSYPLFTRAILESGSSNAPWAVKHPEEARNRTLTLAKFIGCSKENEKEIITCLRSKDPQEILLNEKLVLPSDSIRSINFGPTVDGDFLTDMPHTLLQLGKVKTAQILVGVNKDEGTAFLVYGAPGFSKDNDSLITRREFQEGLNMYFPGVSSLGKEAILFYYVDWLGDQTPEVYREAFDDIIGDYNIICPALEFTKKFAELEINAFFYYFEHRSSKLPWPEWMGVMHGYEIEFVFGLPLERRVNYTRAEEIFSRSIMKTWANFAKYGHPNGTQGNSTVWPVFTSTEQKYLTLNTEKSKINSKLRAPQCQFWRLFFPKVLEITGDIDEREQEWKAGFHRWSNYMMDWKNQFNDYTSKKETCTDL

| Compound | IC50 ([1]; read-out: IC50) [nM] | IC50 [1] | Ratio IC50 [2] | IC50 [3] [nM] |
| --- | --- | --- | --- | --- |
| CCN(CC)C(=O)C1CCN(C(=O)Nc2cccc(Cn3nc(-c4cccc(C)c4)ccc3=O)c2)CC1 | 746 | – | – | – |
| CCN(CC)C(=O)C1CCN(C(=O)Nc2cccc(Cn3nc(-c4cccc(C#N)c4)ccc3=O)c2)CC1 | 220 | – | – | – |
| CCc1ccccc1Nc1ccc(=O)n(Cc2cccc(NC(=O)N3CCC(C(=O)N(CC)CC)CC3)c2)n1 | 188 | – | – | – |
| CCN(CC)C(=O)C1CCN(C(=O)Nc2cccc(Cn3nc(Nc4ccc(C)cc4)ccc3=O)c2)CC1 | 19800 | – | – | – |
| CCN(CC)C(=O)C1CCN(C(=O)Nc2cccc(Cn3nc(Nc4ccccc4C(C)C)ccc3=O)c2)CC1 | 1500 | – | – | – |
| Cc1ccccc1Nc1ccc(=O)n(Cc2cccc(NC(=O)N3CCC(C(=O)N4CCOCC4)CC3)c2)n1 | – | Not Active | – | – |
| CCN(CC)C(=O)C1CCN(C(=O)Nc2cccc(Cn3nc(Nc4ccccc4C)ccc3=O)c2)CC1 | 49 | – | > 816 | > 40000 |
| CCN(CC)C(=O)C1CCN(C(=O)Nc2cccc(Cn3nc(-c4ccccc4)ccc3=O)c2)CC1 | 1660 | – | > 24 | > 40000 |
| CCN(CC)C(=O)C1CCN(C(=O)Nc2cccc(Cn3nc(-c4cccc(Cl)c4)ccc3=O)c2)CC1 | 648 | – | – | – |
| CCN(CC)C(=O)C1CCN(C(=O)Nc2cccc(Cn3nc(-c4cccc5ccccc45)ccc3=O)c2)CC1 | 188 | – | > 212 | > 40000 |
| CCN(CC)C(=O)C1CCN(C(=O)Nc2cccc(Cn3nc(Nc4cccc5ccccc45)ccc3=O)c2)CC1 | 126 | – | – | – |
| CCN(CC)C(=O)C1CCN(C(=O)Nc2cccc(Cn3nc(Nc4cccc(C(F)(F)F)c4)ccc3=O)c2)CC1 | 135 | – | – | – |
| CCN(C(=O)C1CCN(C(=O)Nc2cccc(Cn3nc(Nc4ccccc4C)ccc3=O)c2)CC1)C(C)C | 28 | – | 196 | 5500 |
| CCN(CC)C(=O)C1CCN(C(=O)Nc2cccc(Cn3nc(Nc4ccc(C(F)(F)F)cc4)ccc3=O)c2)CC1 | 4840 | – | – | – |
| CCN(C)C(=O)C1CCN(C(=O)Nc2cccc(Cn3nc(Nc4ccccc4C)ccc3=O)c2)CC1 | 473 | – | > 84 | > 40000 |
| CCN(CC)C(=O)C1CCN(C(=O)Nc2cccc(Cn3nc(Nc4cccc(C)c4)ccc3=O)c2)CC1 | 1420 | – | – | – |
| Cc1ccccc1Nc1ccc(=O)n(Cc2cccc(NC(=O)N3CCC(C(=O)N(C)C(C)C)CC3)c2)n1 | 46 | – | 217 | 10000 |
| CCN(CC)C(=O)C1CCN(C(=O)Nc2cccc(Cn3nc(-c4cccc(Br)c4)ccc3=O)c2)CC1 | 623 | – | – | – |
| CCN(CC)C(=O)C1CCN(C(=O)Nc2cccc(Cn3ncccc3=O)c2)CC1 | 4900 | – | – | – |
| Cc1ccccc1Nc1ccc(=O)n(Cc2cccc(NC(=O)N3CCC(C(=O)N(C)C)CC3)c2)n1 | 7600 | – | – | – |
| c1ccc(CN2CCC(CCN=c3cc4c(n[nH]3)-c3ccccc3C4)CC2)cc1 | 10 | – | – | – |
| CCN(CC)C(=O)C1CCN(C(=O)Nc2cccc(Cn3nc(Nc4ccccc4)ccc3=O)c2)CC1 | 3280 | – | > 12 | > 40000 |
| Cc1ccccc1Nc1ccc(=O)n(Cc2cccc(NC(=O)N3CCC(C(=O)N(C(C)C)C(C)C)CC3)c2)n1 | 116 | – | – | – |
| CCN(CC)C(=O)C1CCN(C(=O)Nc2cccc(Cn3nc(-c4ccccc4C)ccc3=O)c2)CC1 | 2610 | – | – | – |
| c1ccc(CN2CCC(CCNc3cc4c(nn3)-c3ccccc3CC4)CC2)cc1 | 39 | – | – | – |
| CCN(CC)C(=O)C1CCN(C(=O)Nc2cccc(Cn3nc(-c4ccc(C)cc4)ccc3=O)c2)CC1 | 2010 | – | – | – |
| CCN(CC)C(=O)C1CCN(C(=O)Nc2cccc(Cn3nc(-c4ccc5ccccc5c4)ccc3=O)c2)CC1 | 462 | – | – | – |
| CCN(CC)C(=O)C1CCN(C(=O)Nc2cccc(Cn3nc(Nc4c(C)cccc4C)ccc3=O)c2)CC1 | 607 | – | – | – |
| CCN(CC)C(=O)C1CCN(C(=O)Nc2cccc(Cn3nc(Nc4ccccc4C(F)(F)F)ccc3=O)c2)CC1 | 119 | – | – | – |
